An excerpt weighted towards active compounds, which were near 3.7% of everything screened.
MC4R ag barr – activates human MC4R beta-arrestin recruitment | U2OS MC4R beta-arrestin complementation, luminescence; percent of melanotan II response, DMSO zero | activation, % at 8.9 µM | 360,000 tested, 0.98% active | P32245;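 active = activation above a per-plate cutoff, the mean activation of sample wells on that plate plus 3 SD, cut at about 8% in these data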
Exocytosis inh – blocks lytic granule exocytosis; AID 651702; TALL-104 LAMP-1 surface exposure, flow cytometry; cells stimulated with thapsigargin and PMA; 360,000 tested, 0.66% active; inhibition, % at 10 µM;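 active = inhibition above about 55%, limit read from the data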
MC4R antagonist – antagonists of human melanocortin 4 receptor (MC4R) | inhibition, % at 6.5 µM | 360,000 tested, 0.48% active | MC4R-expressing cells, MTII-stimulated cAMP, LANCE TR-FRET;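 active = inhibition above its plate's cutoff, the mean of tested wells on that plate plus 3 SD, cut at about 29% in these data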
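System: U2OS cells stably expressing human melanocortin 4 receptor (MC4R). Reagent: Melanotan II challenge after compound preincubation. Doses: 6.5 µM. Times: 30-min compound, 1-h challenge, 1-h detection, room temperature. Measured by: TR-FRET with Eu-cAMP and labeled anti-cAMP, 671 nm. Replicates: singlicate.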
Myeloid diff MLP – myeloid differentiation induction; ER-HoxA9 myeloid progenitors, lysozyme-GFP differentiation, flow cytometry; calls only at 10 µM; 360,000 tested, 1% active; AID 624256;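 active = normalized GFP-positive differentiation at or above the plate's own cutoff, the solvent-only control mean plus 3 SD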;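 also: cells exposed to compound for four days before flow analysis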
EBI2 antag – EBI2 (human) antagonism; inhibition, % at 5 µM; EBI2 beta-arrestin recruitment, luminescence, 7a,25-OHC stimulated; P32249; AID 651636; 360,000 tested, 0.81% active; in the data active = inhibition above about 38%;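 also: enzyme fragment complementation signal reports receptor beta-arrestin coupling in cells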
Target sequence (P32249 whole entry, looked up, the tested form may be a part): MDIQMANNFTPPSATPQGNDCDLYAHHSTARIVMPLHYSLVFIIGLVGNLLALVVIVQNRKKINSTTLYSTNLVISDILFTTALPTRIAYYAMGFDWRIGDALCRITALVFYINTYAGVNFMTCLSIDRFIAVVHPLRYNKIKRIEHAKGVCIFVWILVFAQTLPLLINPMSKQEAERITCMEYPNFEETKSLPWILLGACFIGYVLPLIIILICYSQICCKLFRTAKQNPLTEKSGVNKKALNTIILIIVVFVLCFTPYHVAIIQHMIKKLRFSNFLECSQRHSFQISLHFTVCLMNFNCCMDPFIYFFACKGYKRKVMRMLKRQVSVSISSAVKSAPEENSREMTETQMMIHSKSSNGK
EBI2 conf – confirmation of human EBI2 receptor antagonists; inhibition, % at 5 µM; 2,400 tested, 29% active; shares compounds with EBI2 antag; AID 651997; EBI2 beta-arrestin luminescence, 7a,25-OHC antagonism;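 active = inhibition of at least 50%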
EBI2 agonist – EBI2 agonism counter-screen | EBI2-expressing cells, agonist mode, luminescence, 60 min; 0% vehicle, 100% 7α,25-dihydroxycholesterol control | 2,400 tested, under 10 active | shares compounds with EBI2 antag | AID 652000 | activation, % at 5 µM;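 active = activation of at least 50%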
bGal cs – inhibits E. coli beta-galactosidase, counter-screen for EBI2 antagonists. purified beta-galactosidase, luminescent Galacton Star, 15 min. inhibition, % at 5 µM. shares compounds with EBI2 antag. 2,400 tested, 1% active;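 active = replicate-average signal at least 3 plate SD below neutral wells, shown as high inhibition, flagging enzyme-inhibiting false positives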;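 also: higher means stronger loss of beta-gal luminescence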
Hits are given with their value; n = inactive; u = inconclusive; x = not tested or not shown.

SMILES	MC4R ag barr	Exocytosis inh	MC4R antagonist	Myeloid diff MLP	EBI2 antag	EBI2 conf	EBI2 agonist	bGal cs
O=C(Nc1cccc(F)c1)C1CCN(C(=O)c2ccc(Br)cc2)CC1	n	n	n	n	45.5	n	n	n
CCOC(=O)c1c(NC(=O)CN2C(=O)c3ccccc3C2=O)sc(Cc2ccc3c(c2)OCO3)c1C	n	n	n	n	65	n	n	n
COCCc1ccc(OC2(C)CCN(Cc3ccc(OC)c4ccccc34)C2)cc1 (stereo not given)	n	n	n	n	n	x	x	x
C[C@H](CO)N1C[C@H](C)[C@H](CN(C)C(=O)Nc2cccc(C(F)(F)F)c2)OCc2cnnn2CCCC1=O	n	n	n	n	n	x	x	x
COc1cccc(/C=C/C(=O)N2CCN(c3ccccn3)CC2)c1	n	n	n	n	75	n	n	n
O=C1C=C(Nc2ccc(Cl)cc2)CC(c2ccccc2)C1 (stereo not given)	n	n	n	u	70	55	n	n
O=C(Nc1nc(-c2ccc(Oc3ccccc3)cc2)cs1)C1=COCCO1	n	n	n	n	74	n	n	n
N#Cc1ccc(-c2nc3ccc(Br)cn3c2Cc2ccccc2C(F)(F)F)cc1	x	n	x	n	n	x	x	x
O=C(c1cc(C2CC2)nn1-c1ccccc1)N1CCN(S(=O)(=O)c2ccccc2F)CC1	n	n	n	n	n	x	x	x
CCCCC(=O)N(C)c1c(CC)nc2c(OCc3ccccc3C)cccn12	n	n	n	n	n	x	x	x
COc1ccc(CN2C(=O)C(CC(=O)NCCCCc3ccccc3)CC(C(=O)N(C(C)C)C(C)C)=C2C)cc1 (stereo not given)	n	n	n	n	n	x	x	x
Cc1ccc(CNC(=O)c2ccc(N3CCC4(CC3)CC(c3ccccc3)=NO4)c(N)c2)cc1	n	n	n	n	45	n	n	n
Cc1ccccc1NC(=O)N1CCNC(=O)C1CC(=O)Nc1cc(Cl)ccc1Cl (stereo not given)	n	n	n	u	n	x	x	x
CCCc1nn(-c2ccccc2)c2c1C(c1cccs1)C(C#N)=C(N)O2 (stereo not given)	n	n	n	x	53	60	n	n
O=C(Nc1nc(-c2cccs2)cs1)c1ccc(S(=O)(=O)N2CCCC2)cc1	n	n	n	n	n	x	x	x
O=C(c1ccc(Br)cc1)N1CCC(C(=O)N2CCN(c3ccccc3)CC2)CC1	n	n	n	n	79	n	n	n
Cc1ccc(C)c(S(=O)(=O)N2CCN(C(=O)CCCc3c[nH]c4ccccc34)CC2)c1	n	n	n	n	60.3	n	n	n
COc1ccc(N2CCN(C(=O)NCc3ccc(OC)c(OC)c3)CC2)cc1	n	n	n	u	n	x	x	x
COc1ccc(CCC(=O)N2CCN(S(=O)(=O)c3ccc4ccccc4c3)CC2)cc1	n	n	n	n	64	n	n	n
CCOc1ccccc1-c1nc(-c2ccc(NC(=O)Cc3ccccc3OC)cc2)no1	n	n	n	n	n	x	x	x
COc1ccc(CCNC(=O)C23CN(Cc4ccccc4)CC2C(c2cccc([N+](=O)[O-])c2)=NO3)cc1 (stereo not given)	n	n	n	n	52	n	n	n
O=C(N/N=C/c1cc(O)ccc1Br)c1cccnc1	n	n	n	n	n	x	x	x
CCCCCCSc1ccc(-c2nc3ccc(C)cn3c2NCCCC)cc1OC	x	n	x	n	63	63	n	n
CC(C)(C)C(=O)NC(=S)NNC(=O)c1ccc(Cl)cc1Cl	n	n	n	n	n	x	x	x
Cc1cc(NC(=O)c2noc3c2CCc2ccccc2-3)no1	n	n	n	n	n	x	x	x
SMILES	MC4R ag barr	Exocytosis inh	MC4R antagonist	Myeloid diff MLP	EBI2 antag	EBI2 conf	EBI2 agonist	bGal cs
CN(C)C(=O)c1c(NC(=O)c2ccccc2)sc2c1CCC2	n	n	n	n	n	x	x	x
Cc1ccc(C)c(NS(=O)(=O)c2cc3c4c(c2)CC(=O)N4CCC3)c1	n	n	n	n	n	x	x	x
COC(=O)c1ccc(/C=C(\C#N)c2nc3ccccc3s2)cc1	n	n	n	n	n	x	x	x
CCC(c1nnnn1-c1c(C)cccc1C)N1CCN(C/C=C/c2ccccc2)CC1 (stereo not given)	x	n	x	n	58.2	n	n	n
O=C(COc1cccc2cccnc12)NCC(F)(F)F	n	n	n	n	n	x	x	x
CSc1ccc(/C=C/C(=O)N2CCN(c3ccccn3)CC2)cc1	n	n	n	n	93	81	n	n
COc1ccc(CCCC(=O)NC2CCCCC2)cc1	n	n	n	n	n	x	x	x
O=C(c1ccc2ccccc2c1)N1CCN(S(=O)(=O)/C=C/c2ccccc2)CC1	n	n	n	n	90.0	77.1	n	n
Cc1ccc(C2CCN(C(=O)Nc3ccccc3)C2)cc1 (stereo not given)	n	n	n	n	60	n	n	n
COCCNC(=O)C1CCCN(C(=O)c2ccc(SC(F)(F)F)cc2)CC1 (stereo not given)	n	n	n	n	n	x	x	x
CNC(=O)NC(=O)CN1C(=O)NC2(CCOc3ccccc32)C1=O (stereo not given)	n	n	n	n	n	x	x	x
CSc1ccc(NC(=O)N2CCC(C(=O)c3ccc(F)cc3)CC2)cc1	n	n	n	n	63.8	54.7	n	n
S=C(NCc1ccccc1)NCc1ccc(CNC(=S)NCc2ccccc2)cc1	n	n	n	n	n	x	x	x
CSc1ccc(/C=N/NC(=O)CN2CCN(Cc3ccc(Cl)cc3)CC2)cc1	n	n	n	n	50	n	n	n
COc1ccc(/C=C/C(=O)N2CCN(c3ccccn3)CC2)cc1	n	n	n	n	93	76	n	n
CC(=O)Nc1cc(-c2ccc(S(C)(=O)=O)cc2)cn2c(-c3ccc(F)cc3)cnc12	n	n	n	n	n	x	x	x
CC1(C(=O)Nc2ccc3[nH]ncc3c2)CCN1C(=O)CC(c1ccccc1)c1ccccc1 (stereo not given)	n	n	n	n	47.6	n	n	n
CCc1nc2c(OCC(=O)c3ccc(F)cc3)cccn2c1N(C)C(=O)C(C)C	n	n	n	n	n	x	x	x
COc1ccc(C(NC(=O)C2CCN(CCOc3ccc(Cl)cc3)CC2)c2cccs2)cc1 (stereo not given)	n	n	n	n	46	n	n	n
COc1cccc(OCCNc2cc(N3CCCCC3)ccc2[N+](=O)[O-])c1	n	n	n	n	61	n	n	n
O=S(=O)(c1cccs1)N1CCN(CCOc2ccc(Cl)cc2)CC1	n	n	n	n	64	n	n	n
CC(=O)N1Cc2cc(C(=O)NCC(F)(F)F)nc(-c3cccc(-c4cc5ccccc5o4)c3)c2[C@H]1CCO	x	n	x	n	n	x	x	x
O=C(COC(=O)c1cc[n+]([O-])cc1)NCc1ccccc1Cl	n	n	n	n	n	x	x	x
Cc1cn(C2CC(O)C(O)C(CO)O2)c(=O)[nH]c1=O (stereo not given)	x	n	x	n	n	x	x	x

Compound activity: PubChem BioAssay, several laboratories
